High-throughput results deposited in PubChem by several laboratories.
TAG inh: reduces triacylglycerol accumulation in H9c2 cells | Nile Red lipid (TAG) fluorescence; cells loaded with 200 µM oleic acid | inhibition, % at 12.5 µM | 230,000 tested, 0.66% active | AID 651582;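 active = pattern-corrected inhibition of lipid staining of at least 50% with the nuclear-stain viability signal not falling by more than 50%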;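 note: 0% = DMSO wells and 100% = triacsin C control wells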
GalR3 antagonist: human GalR3 antagonism. O60755. HEK293 GalR3-CNG cAMP membrane potential fluorescence; galR3 body fused to GalR1 C-terminus. inhibition, % at 3 µM. 360,000 tested, 0.44% active. AID 651719;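 active = inhibition above the screen-wide average plus 3 SD, cut at about 13% in these data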;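 note: forskolin and galanin both at EC90 stimulate the cells; cAMP rise reported by CNG channel membrane potential dye signal; 0% = forskolin plus galanin with DMSO and 100% = forskolin alone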
Target sequence (O60755 1-299 limits assumed): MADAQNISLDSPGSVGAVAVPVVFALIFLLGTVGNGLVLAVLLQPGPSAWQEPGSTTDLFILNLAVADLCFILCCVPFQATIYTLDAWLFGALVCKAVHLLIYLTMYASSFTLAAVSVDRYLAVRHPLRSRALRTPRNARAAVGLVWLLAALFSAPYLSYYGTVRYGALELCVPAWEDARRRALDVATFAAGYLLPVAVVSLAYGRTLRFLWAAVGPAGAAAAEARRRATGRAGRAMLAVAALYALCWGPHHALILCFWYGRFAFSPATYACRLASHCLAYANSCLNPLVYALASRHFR
MC4R antagonist: blocks human MC4R cAMP signaling; P32245; MC4R-expressing cells, MTII-stimulated cAMP, LANCE TR-FRET; inhibition, % at 6.5 µM; 360,000 tested, 0.48% active;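 active = inhibition above its plate's cutoff, the mean of tested wells on that plate plus 3 SD, cut at about 29% in these data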;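 note: 0% = Melanotan II alone and 100% = Melanotan II plus saturating MCL0020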
Target sequence (P32245 whole entry, looked up): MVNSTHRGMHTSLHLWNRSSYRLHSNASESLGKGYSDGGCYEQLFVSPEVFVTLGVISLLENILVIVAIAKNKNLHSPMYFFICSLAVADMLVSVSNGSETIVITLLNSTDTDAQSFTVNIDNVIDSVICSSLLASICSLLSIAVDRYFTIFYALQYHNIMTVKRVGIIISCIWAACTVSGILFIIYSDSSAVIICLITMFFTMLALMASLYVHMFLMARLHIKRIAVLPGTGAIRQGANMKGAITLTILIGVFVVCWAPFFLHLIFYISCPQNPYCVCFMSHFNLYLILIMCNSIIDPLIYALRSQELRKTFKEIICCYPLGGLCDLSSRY
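Material: human MC4R-expressing U2OS cells. Probe or stimulus: Melanotan II challenge. Dosing: 6.5 µM single dose. Times: 30-min compound, 1-h challenge, 1-h detection, room temperature. Technique: TR-FRET with Eu-cAMP and labeled anti-cAMP, 671 nm. Replication: singlicate.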
Calb FLC: affects C. albicans growth with fluconazole. C. albicans CaCi-2 + fluconazole, Alamar Blue growth, 48 h. growth inhibition, % (no concentration beside the values). 300,000 tested, 0.57% active;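 active = growth inhibition above about 58% in most replicates, limit read from the data, passing the limit was not always enough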;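 note: all wells also contain fluconazole at 8 µg/ml as a sub-toxic cotreatment; 0% = median of DMSO wells and 100% = median of geldanamycin control wells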
MC4R ag barr: human MC4R agonism via beta-arrestin | activation, % at 8.9 µM | 360,000 tested, 0.98% active | U2OS MC4R beta-arrestin complementation, luminescence; percent of melanotan II response, DMSO zero | P32245;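 active = activation above a per-plate cutoff, the mean activation of sample wells on that plate plus 3 SD, cut at about 8% in these data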
Efflux pump mplx: inhibitors of Candida antifungal efflux pumps expressed in yeast; S. cerevisiae Candida pump triplex, Nile Red efflux; inhibition, % at 10 µM; 330,000 tested, 0.44% active;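 active = plate passing quality check with inhibition over a set limit, or well fluorescence over plate mean plus 4 SD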;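 note: Nile Red retained in pooled yeast measured as flow cytometry median fluorescence; 0% = buffer negative control and 100% = Enniatin B positive control; higher means more Nile Red kept so more efflux inhibition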
cAMP nonselect: nonselective cAMP signaling inhibitor, MC4R antagonist counter-screen; parental U2OS, forskolin cAMP, LANCE TR-FRET; shares compounds with MC4R antagonist; inhibition, % at 6.5 µM; 1,600 tested, 26% active; AID 602193;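 active = mean inhibition over triplicates above the low-control well mean plus 3 SD, set per campaign, cut at about 13% in these data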;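 note: signal is single emission at 671 nm which falls as cellular cAMP rises; 0% = forskolin-stimulated wells and 100% = buffer without forskolin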
MC4R cAMP antag: human MC4R cAMP antagonism confirmation | 1,600 tested, 27% active | shares compounds with MC4R antagonist | MC4R-expressing cells, MTII-stimulated cAMP, TR-FRET | inhibition, % at 6.5 µM; in the data active = inhibition above about 29%;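 note: 0% = agonist stimulated wells alone and 100% = agonist stimulated wells plus saturating reference antagonist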
Starred values were filed as active, the others as inactive. In the library only some 2.9% were active in any assay of this set; here they are far more common.

Screening O=C(OC1CCOC1=O)C1CCN(S(=O)(=O)c2ccc(Cl)c(C(F)(F)F)c2)CC1 (configuration not stated) returned TAG inh 16, GalR3 antagonist -4, MC4R antagonist 51*, Calb FLC 8, MC4R ag barr -1, Efflux pump mplx 0, cAMP nonselect 14* and MC4R cAMP antag 50*.
For Cc1cccc(C)c1NC(=O)COC(=O)COc1ccc2c(C)cc(=O)oc2c1 the results were GalR3 antagonist 2, MC4R antagonist 13, Calb FLC -2, MC4R ag barr 0 and Efflux pump mplx 0.
`CN1CCCCC(NC(=O)CCCl)C1=O` (configuration not stated) gave GalR3 antagonist -6.
`c1ccc(Cn2c(CNc3nc4ccccc4n3CCN3CCCCC3)nc3ccccc32)cc1` gave GalR3 antagonist -9, MC4R antagonist 29*, Calb FLC 2, MC4R ag barr -3, Efflux pump mplx 0, cAMP nonselect -5 and MC4R cAMP antag 28.
Screening CC(C)(C)NC(=O)N1CCn2cccc2C1c1ccccc1F (configuration not stated) returned TAG inh -5, GalR3 antagonist -6, MC4R antagonist 30*, Calb FLC -2, MC4R ag barr 1, Efflux pump mplx 0, cAMP nonselect 4 and MC4R cAMP antag 1.
`C[C@@H]1CN([C@@H](C)CO)C(=O)CCCn2cc(nn2)CO[C@H]1CN(C)S(C)(=O)=O` gave GalR3 antagonist -5.
Screening OC(c1ccccc1)c1nc(-c2cc(F)cc(F)c2)cs1 (configuration not stated) returned TAG inh -36, GalR3 antagonist -1, MC4R antagonist 4 and MC4R ag barr 3.
For Nc1cccc([N+](=O)[O-])c1 the results were TAG inh -7, GalR3 antagonist -3, MC4R antagonist 14, Calb FLC -11, MC4R ag barr -3 and Efflux pump mplx 0.
For COc1ccc(NS(=O)(=O)c2ccc(-n3cnnn3)cc2)cc1OC the results were GalR3 antagonist -2, MC4R antagonist 29*, Calb FLC -5, MC4R ag barr 2, Efflux pump mplx 0, cAMP nonselect 3 and MC4R cAMP antag -17.
Screening CC(=O)Nc1cc(-c2cccc(C)c2)cn2c(-c3ccc(S(C)(=O)=O)cc3)cnc12 returned TAG inh 17, GalR3 antagonist -7, MC4R antagonist 12 and MC4R ag barr 2.
Screening Cc1ccc(S(=O)(=O)N(C)c2cccc3c2S(=O)(=O)N([C@H](C)c2ccccc2)C[C@@H](COCc2ccccc2)O3)cc1 returned GalR3 antagonist -5.
`O=S(=O)(Cc1cc(Cl)nc(-c2ccncc2)n1)c1ccccc1` gave TAG inh -4, GalR3 antagonist -5, MC4R antagonist 42*, Calb FLC -9, MC4R ag barr -3, Efflux pump mplx 0, cAMP nonselect 5 and MC4R cAMP antag 15.
For O=C(Nc1cccc([N+](=O)[O-])c1)c1ccc2c(c1)C(=O)N(c1ccccn1)C2=O the results were GalR3 antagonist -8, MC4R antagonist 35*, Calb FLC -3, MC4R ag barr -1, Efflux pump mplx 0, cAMP nonselect 12 and MC4R cAMP antag 18.
For Cc1ccc(NC(=O)COc2ccccc2C(=O)Nc2ccccc2)cc1Cl the results were GalR3 antagonist -3, MC4R antagonist 9, Calb FLC -12, MC4R ag barr 1 and Efflux pump mplx 0.
`Cc1ccc(NC(=O)c2nc[nH]c2C(=O)NC2CCN(C(=O)OC(C)(C)C)CC2)cc1` gave TAG inh 44, GalR3 antagonist -2, MC4R antagonist 7, MC4R ag barr 0 and Efflux pump mplx 0.
For O=C(Nc1nnc(CCc2ccccc2)s1)c1ccc(F)cc1 the results were GalR3 antagonist -9, MC4R antagonist -1, Calb FLC 7, MC4R ag barr 0 and Efflux pump mplx 0.
Screening Cc1ccc(NC(=O)c2cc(N3C(=O)C=CC3=O)ccc2N2CCOCC2)cc1Cl returned GalR3 antagonist -1, MC4R antagonist 54*, Calb FLC 8, MC4R ag barr -1, Efflux pump mplx 0, cAMP nonselect -1 and MC4R cAMP antag 41*.
For Cc1cc(SCC(=O)N/N=C/c2ccco2)nc2ccccc12 the results were GalR3 antagonist 9, MC4R antagonist 29*, Calb FLC -6, MC4R ag barr 1, Efflux pump mplx 0, cAMP nonselect -3 and MC4R cAMP antag -6.
For COc1cc2c(cc1NC(=O)CN1C(=O)NC3(CCc4ccccc43)C1=O)oc1ccccc12 (configuration not stated) the results were TAG inh 55*, GalR3 antagonist -6, MC4R antagonist 44*, Calb FLC 27, MC4R ag barr 0, Efflux pump mplx 0, cAMP nonselect 2 and MC4R cAMP antag 27.
For O=S(=O)(c1ccc(F)cc1)N1CCN(c2nc(-c3cccnc3)nc3ccccc23)CC1 the results were TAG inh 14, GalR3 antagonist -7, MC4R antagonist 30*, MC4R ag barr 4, Efflux pump mplx 0, cAMP nonselect 6 and MC4R cAMP antag 23.
`CC1=NC2=CC=CC3=NC(C(Cl)(Cl)Cl)=NC(=N1)N23` gave GalR3 antagonist -10.
`CCCCCCn1c(=O)n2n(c1=O)[C@@H]1CN(S(=O)(=O)c3ccc(C)cc3)C[C@]1(O)[C@@H](OC(=O)Nc1cccs1)C2` gave TAG inh 24, GalR3 antagonist -4, MC4R antagonist 11 and MC4R ag barr 1.
`O=C(O)CSc1nc2ccccc2nc1Cc1ccccc1F` gave GalR3 antagonist -7, MC4R antagonist 31*, Calb FLC -6, MC4R ag barr -2, Efflux pump mplx 0, cAMP nonselect -1 and MC4R cAMP antag 7.
`O=C(NCc1ccccc1)C(c1ccc(-c2ccccc2)cc1)n1c(=O)c(-c2ccco2)nc2ccccc21` (configuration not stated) gave GalR3 antagonist -8.
`Cc1ccc(CC(=O)N2CCN(c3cccc(C(F)(F)F)c3)CC2)cc1` gave GalR3 antagonist -3, MC4R antagonist 33*, Calb FLC 8, MC4R ag barr 3, Efflux pump mplx 0, cAMP nonselect -1 and MC4R cAMP antag 0.
